Data set [1] deals with A431 human tumor xenografts. Put plainly: A431 human tumor xenograft study in nude mice. It counts as in vivo. Conditions: A431 xenograft tumor tissue protein, Western blot. The method, boiled down:
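Athymic BALB/c nude mice, 4–6 weeks old, were implanted s.c. at one site with 1.5 × 10^7 A431 cells under anaesthesia. At 100–200 mm3, mice were randomised into four groups. Saline vehicle (0.1 mL/10 g) or test compound at 10 or 40 mg/kg was given i.g. daily for 27 days. Caliper tumour size and body weight were recorded every 2 days. Excised tumours were weighed, RIPA-extracted and Western blotted; mean ± SD, n = 3.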

A short description of data set [2]: Metabolic stability in rat liver microsomes. It counts as in vitro ADME. Conditions: pH 7.4. The gist of the method:
(§1)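 Liver microsomes were incubated in PBS pH 7.4 at 37 °C with test compound at 1 μmol/L final (1.5 μmol/L in the microsome pre-mix, 0.75 mg/mL microsomes). The reaction was started with NADPH (6 mmol/L stock). Samples at 0, 5, 15, 30 and 45 min were quenched with acetonitrile containing internal standard, vortexed, centrifuged and analysed by LC–MS/MS. Results were expressed as % parent remaining, giving t1/2.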

Data set [3] can be described thus: Metabolic stability in mouse liver microsomes. The format is in vitro ADME. Conditions: pH 7.4. The gist of the method:
as §1

Data set [4] in a line: Metabolic stability in dog liver microsomes. The settings on record: pH 7.4. It counts as in vitro ADME. The gist of the method:
as §1

A short description of data set [5]: Metabolic stability in monkey liver microsomes. The format is in vitro ADME. Conditions: pH 7.4. The method, boiled down:
as §1

Data set [6] is described as follows: Pharmacokinetic study in rats. It counts as in vivo. The settings on record: Sprague-Dawley, rat, plasma; for AUC: mean ± SD, n = 3.
A short description of data set [7]: Caco-2 cell permeability assay. The settings on record: human.

`COc1cc2ncnc(Nc3ccc(F)c(Cl)c3)c2cc1OCCCN1CCOCC1` [Gefitinib]: the “p-EGFR and p-AKT in tumor extracts” value in data set [1] is “clearly inhibited”. The half-life at 1 μmol/L in data set [2] stood at 21.2 min; in data set [3], 8.38 min; in data set [4] it was 34.5 min; in data set [5], 4.66 min. In addition, the MRT inf in data set [6] (iv, 10 mg/kg) came out at 272 ± 11.4 min. Further, the area under the curve (AUC) came to 7800 ± 1460 ng·h/mL in data set [6] (iv, 10 mg/kg, AUCINF_plasma, i.v. 10 mg/kg); 7720 ± 1430 ng·h/mL in data set [6] (iv, 10 mg/kg, AUClast_plasma, i.v. 10 mg/kg); 20800 ng·h/mL in data set [6] (po, 40 mg/kg, AUCINF_plasma, p.o. 40 mg/kg); 20500 ng·h/mL in data set [6] (po, 40 mg/kg, AUClast_plasma, p.o. 40 mg/kg). Besides, in data set [6] (oral, 40 mg/kg), the bioavailability was determined as 66.5 ± 22.8%. The same compound yielded a Cmax in data set [6] (po, 40 mg/kg) of 1480 ± 395 ng/mL. For the same compound, the Tmax in data set [6] (po, 40 mg/kg) was found to be 260 ± 173 min. The compound further showed a half-life in data set [6] (po, 40 mg/kg) of 231 ± 21 min. This compound also showed an apparent permeability from apical to basolateral (Papp A→B) at 90 min, 10 μmol/L in data set [7] of 8.37 ± 0.01 ×10⁻⁶ cm/s. Besides, the apparent permeability from basolateral to apical (Papp B→A) at 90 min, 10 μmol/L in data set [7] was 15.52 ± 0.02 ×10⁻⁶ cm/s.

For the compound `CC[C@H]1OC(=O)[C@H](C)[C@@H](O[C@H]2C[C@@](C)(OC)[C@@H](O)[C@H](C)O2)[C@H](C)[C@@H](O[C@@H]2O[C@H](C)C[C@H](N(C)C)[C@H]2O)[C@](C)(O)C[C@@H](C)C(=O)[C@H](C)[C@@H](O)[C@]1(C)O` [Erythromycin], in data set [7], the Papp A→B at 90 min, 10 μmol/L was found to be 0.09 ± 0.03 ×10⁻⁶ cm/s; the basolateral-to-apical permeability (Papp B→A) at 90 min, 10 μmol/L is 22.18 ± 0.02 ×10⁻⁶ cm/s; the efflux ratio at 90 min, 10 μmol/L came out at 240.

Regarding `COCCc1ccc(OCC(O)CNC(C)C)cc1` (stereo not shown) [Metoprolol], in data set [7], the Papp A→B at 90 min, 10 μmol/L is 40.04 ± 0.05 ×10⁻⁶ cm/s; the basolateral-to-apical permeability (Papp B→A) at 90 min, 10 μmol/L came out at 30.92 ± 0.03 ×10⁻⁶ cm/s; the efflux ratio at 90 min, 10 μmol/L was determined as 0.77.

These data come from paper PMC6900553 (Acta Pharmaceutica Sinica. B, 2019).
